ChEMBL document CHEMBL3124890, “SAR studies on trisubstituted benzimidazoles as inhibitors of Mtb FtsZ for the development of novel antitubercular agents” (J Med Chem, 2013)
≈ marks a conversion by molar mass, not a printed value.

Assays:
[1] = system: Mycobacterium tuberculosis; assay: […]; type: functional, TN587
How it was run: (§1)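 Strains were grown at 37 °C in 7H9 Middlebrook broth with 10% OADC, 0.05% Tween and 0.2% glycerol. Compounds were dissolved in DMSO and serially diluted 2-fold, then bacteria were added. Plates were incubated 6 days at 37 °C, then 24 h more with Alamar Blue. MIC was the lowest concentration (μg/mL) that prevented the colour change. Run in triplicate.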

[2] = system: Mycobacterium tuberculosis; assay: […]; type: functional, NHN382; how it was run: as §1

Row | SMILES | MIC [1] [µg/mL] | MIC [2] [µg/mL]
1 | CCc1ccc(C(=O)Nc2cc3nc(C4CCCCC4)[nH]c3cc2N(C)C)cc1 | 0.16 (≈ 0.41 µM) | 0.16 (≈ 0.41 µM)
2 | CCCCOC(=O)Nc1cc2nc(C3CCCCC3)[nH]c2cc1N(CC)CC | 1.25 (≈ 3.23 µM) | 1.25 (≈ 3.23 µM)
3 | NNC(=O)c1ccncc1 [ISONIAZID] | 0.25 (≈ 1.82 µM) | 0.25 (≈ 1.82 µM)
4 | CCCCOC(=O)Nc1cc2nc(C3CCCCC3)[nH]c2cc1N(C)C | 0.13 (≈ 0.363 µM) | 0.06 (≈ 0.167 µM)
